Series [1] deals with Human immunodeficiency virus type 1 integrase (Human immunodeficiency virus 1, UniProt Q7ZJM1). The series can be described thus: Inhibition of HIV1 integrase after 1 hr by ELISA. An outline of the steps: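 ELISA with annealed oligos (7 nM): a 3′-biotin strand and a 5′-digoxigenin complementary strand. Integrase was diluted in 750 mM NaCl, 10 mM Tris pH 7.6, 10% glycerol, 1 mM β-mercaptoethanol, 0.1 mg/mL BSA. Reaction in 10 mM MgCl₂, 5 mM DTT, 20 mM HEPES pH 7.5, 5% PEG, 15% DMSO, 1 h at 37 °C. Detection by immunosorbent assay on avidin-coated plates.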

Series [2] relates to Human immunodeficiency virus 1. The series is described as follows: Antiviral activity against HIV1 […] in human HeLaP4 cells assessed as beta-galactosidase activity after 72 hrs. The note with it: Human immunodeficiency virus 1, HeLaP4, 72 h. Format: functional, organism-based. An outline of the steps:
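Virus (HIV-1 pNL4-3) made by transfecting P4 cells with the genomic clone. Infected CEM4fx cells in triplicate grown with increasing drug concentrations for 3 days. Supernatants collected at 72 h were used to infect HeLa-CD4-β-gal (P4) reporter cells for 24 h. Cells were lysed (50 mM 2-mercaptoethanol, 10 mM MgSO4, 25 mM EDTA, 0.125% NP40), incubated with CPRG, and read at 570 nm. Replicates averaged.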

Series [3] can be described thus: Cytotoxicity gainst human HeLaP4 cells after 3 days by MTT assay. The class given is cell-based.
Series [4] in a line: Therapeutic index, ratio of CC50 for human HeLaP4 cells to EC50 for HIV1 […]. The class given is cell-based. The note with it: read-out: Ratio CC50/EC50.
Series [5] can be described thus: Therapeutic index, ratio of CC50 for human MT4 cells to EC50 for HIV1 3B. The class given is cell-based. Particulars: read-out: Ratio CC50/EC50. An outline of the steps: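 MT-4 cells were infected with 100–300 CCID₅₀ of HIV-1 IIIB, with the CCID₅₀ titrated on MT-4 cells. Drugs were added as fivefold serial dilutions. Protection from virus-induced cytopathic effect was read by MTT reduction to formazan, giving EC₅₀, and CC₅₀ was determined in parallel.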

In series [6] the test system is Human immunodeficiency virus 1. The series is described as follows: Antiviral activity against HIV1 3B infected in human MT4 cells assessed as inhibition of virus-induced cytopathic effect by MTT assay. The class given is functional. Particulars: Human immunodeficiency virus 1, 3B. An outline of the steps: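 HIV-1 IIIB stock titred on MT-4 cells to find CCID50. MT-4 cells infected with 100–300 CCID50 in the presence of fivefold serial drug dilutions. Protection from virus-induced cytopathic effect read by MTT reduction to formazan, measured spectrophotometrically. EC50 taken as the concentration giving 50% protection.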

The subject of another series is MT4. The series is described as follows: Cytotoxicity gainst human MT4 cells after 3 days by MTT assay. The note with it: MT4, 72 h. Format: cell-based. An outline of the steps:
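MT-4 cells in the MT-4/MTT format. CC50 determined in parallel with the antiviral EC50 using the MTT formazan read-out.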

Some results are limits rather than exact numbers.

Human immunodeficiency virus type 1 integrase, sequence (Q7ZJM1 whole entry): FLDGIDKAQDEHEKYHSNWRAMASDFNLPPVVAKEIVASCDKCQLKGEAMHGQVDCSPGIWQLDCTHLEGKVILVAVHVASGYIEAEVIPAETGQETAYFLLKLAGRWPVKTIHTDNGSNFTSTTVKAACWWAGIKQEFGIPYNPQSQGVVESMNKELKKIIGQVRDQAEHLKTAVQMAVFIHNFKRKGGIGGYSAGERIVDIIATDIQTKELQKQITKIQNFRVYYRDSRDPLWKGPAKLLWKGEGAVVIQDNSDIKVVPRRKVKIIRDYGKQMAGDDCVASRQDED

As for `Oc1ccc(-c2ccc3c(O)c(O)ccc3c2)cc1`, in series [1], the 50% inhibitory concentration (IC50) turned out to be 8.1 µM.
In turn, `Oc1ccc2cc(-c3cccc(F)c3)ccc2c1O` had an IC50 in series [1] of 9.6 µM.
Same read-out and setting: next, `Oc1ccc2cc(-c3ccc(C(F)(F)F)cc3)ccc2c1O`: 10 µM.
The same measure, in the same setting: then `Oc1ccc2cc(-c3ccc(F)cc3)ccc2c1O`, with 8 µM.
Same read-out and setting: next, `Oc1ccc2cc(-c3ccccc3)ccc2c1O`: 6 µM.
For `Oc1ccccc1-c1ccc2c(O)c(O)ccc2c1`, in series [1], half-maximal inhibition (IC50) was put at 10 µM.
For `Oc1ccc(-c2ccc3c(O)c(O)ccc3c2)cc1O`, in series [1], inhibition was half-maximal at 2.2 µM (IC50). Moreover, in series [2], the EC50 was 40 µM. In series [3], the CC50 at 72 h was greater than 100 µM.
In series [1], `Oc1ccc2cc(-c3ccccc3C(F)(F)F)ccc2c1O` gave an IC50 of 6 µM.
For the molecule `Oc1cccc(-c2ccc3c(O)c(O)ccc3c2)c1`, the IC50 in series [1] is 4.8 µM.
On to `O=C1C(=O)c2cc(-c3cc(O)c(O)c(O)c3)ccc2C(Oc2c(O)cc(-c3ccc4cc(O)c(O)c(O)c4c3)cc2O)=C1O`, for which, in series [1], the IC50 came out at 0.85 µM. Moreover, the selectivity ratio came to 74 in series [4] and 19 in series [5]. Besides, the EC50 in series [2] worked out at 1.15 µM. In series [3], this molecule had a CC50 at 72 h of 85 µM.
In series [1], `Oc1ccc2cc(-c3ccccc3F)ccc2c1O` displayed an IC50 of 7.3 µM.
The same measure, in the same setting: then `Oc1ccc2cc(-c3cccc(C(F)(F)F)c3)ccc2c1O`, with 10 µM.
In series [1], `Oc1cccc(-c2ccc3c(O)c(O)ccc3c2)c1O` had an IC50 of 1 µM. For the same molecule, the EC50 in series [2] was greater than 100 µM. Moreover, the CC50 at 72 h in series [3] was greater than 100 µM.
`Oc1cc(-c2ccc3cc(O)c(O)c(O)c3c2)cc(O)c1O` had an IC50 in series [1] of 0.5 µM. The EC50 in series [6] was determined as 1 µM. The molecule further showed a CC50 in the series with MT4 greater than 1 µM.
As to `Oc1ccc(-c2ccc3cc(O)c(O)cc3c2)cc1O`, the selectivity ratio in series [4] stood at 5. Further, the EC50 in series [2] was 9.9 µM. For the same molecule, in series [3], it took 51 µM to reach half-maximal cytotoxicity (CC50 at 72 h).

The values above are taken from ChEMBL document CHEMBL1177673, “New 2-arylnaphthalenediols and triol inhibitors of HIV-1 integrase--discovery of a new polyhydroxylated antiviral agent” (Bioorg Med Chem, 2010).
